Assay results as given in PMC11406655 (Therapeutic Advances in Hematology, 2024).
“And” between values parts separate entries of the source, which are not always exact repeats. Identical values can stand only once.

Columns and labels:
Assay type in all cases: in vivo, human
[1] = tested on: patients with relapsed and/or refractory MDS, CMML, or AML; experiment: Safety: adverse events, dose-limiting toxicities and deaths
Outline: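 Open-label, multicenter part 1 in adults with relapsed/refractory MDS, CMML or secondary AML. The 300 mg dose-expansion cohort took the test compound orally once daily with water only, at about the same time (±4 h), on every day of 28-day cycles. Deaths were split into ⩽30 days or >30 days after the last dose. The analysis covered all patients given at least one dose.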

[2] = Plasma pharmacokinetics of GSK3326595
[3] = tested on: symmetrical dimethylarginine (SDMA) in bone marrow biopsies; experiment: SDMA in bone marrow biopsies by immunohistochemistry; settings: for Mean percentage decrease in SDMA in bone marrow biopsies: after 29 days of treatment
Outline: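 Adults with relapsed/refractory MDS, CMML or secondary AML took the test compound orally once daily (400 or 300 mg) with water only, every day of 28-day cycles. Bone marrow biopsies were taken predose and 29 days after treatment began, formalin-fixed and paraffin-embedded. SDMA loss was assessed by immunohistochemistry.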

## CC(=O)N1CCC(Nc2cc(C(=O)NC[C@H](O)CN3CCc4ccccc4C3)ncn2)CC1 [GSK3326595]
[1]; 400 mg, n = 13
  TEAE: AE leading to dose interruption: 10 (77) n (%)
  TEAE: AE leading to dose reduction: 5 (38) n (%)
  TEAE: AE leading to study treatment withdrawn: 4 (31) n (%)
  TEAE: Anemia: 3 (23) n (%)
  TEAE: Any AE: 13 (100) n (%)
  TEAE: Any SAE: 11 (85) n (%)
  TEAE: Decreased appetite: 5 (38) n (%)
  TEAE: Decreased platelet count: 4 (31) n (%)
  TEAE: Diarrhea: 6 (46) n (%)
  TEAE: Dysgeusia: 3 (23) n (%)
  TEAE: Dyspnea: 5 (38) n (%)
  TEAE: Fatal SAE: 9 (69%) n (%) and 9 (69) n (%)
  TEAE: Fatigue: 7 (54) n (%)
  TEAE: Nausea: 4 (31) n (%)
[1]; 300-mg cohort
  Deaths >30 days from last dose of study treatment (number): 6
  Deaths ⩽30 days from last dose of study treatment (number): 8
[1]; 400-mg cohort
  Deaths >30 days from last dose of study treatment (number): 5
  Deaths ⩽30 days from last dose of study treatment (number): 6
[1]; Total, N = 30
  Deaths >30 days from last dose of study treatment: 11 (37%) n (%)
  Deaths ⩽30 days from last dose of study treatment: 47%
  Died (during the study): 25 (83%) n (%)
  GSK3326595-related AE: decreased platelet count: 27%
  GSK3326595-related AE: dysgeusia: 23%
  GSK3326595-related AE: fatigue: 20%
  GSK3326595-related AE: nausea: 20%
  GSK3326595-related TEAE with maximum grade of 3 or 4: decreased neutrophil count: 4 (13%) n (%)
  GSK3326595-related TEAE with maximum grade of 3 or 4: decreased platelet count: 6 (20%) n (%)
  GSK3326595-related TEAE with maximum grade of 3 or 4: thrombocytopenia: 3 (10%) n (%)
  GSK3326595-related TEAE: AE leading to study treatment withdrawn: 2 (7) n (%)
  GSK3326595-related TEAE: Anemia: 3 (10%) n (%) and 3 (10) n (%)
  GSK3326595-related TEAE: Any SAE: 6 (20%) n (%) and 6 (20) n (%)
  GSK3326595-related TEAE: Any TEAEs: 22 (73) n (%)
  GSK3326595-related TEAE: Any grade 3/4 TEAE: 13 (43) n (%)
  GSK3326595-related TEAE: Decreased appetite: 4 (13%) n (%) and 4 (13) n (%)
  GSK3326595-related TEAE: Decreased platelet count: 8 (27%) n (%) and 8 (27) n (%)
  GSK3326595-related TEAE: Dysgeusia: 7 (23%) n (%) and 7 (23) n (%)
  GSK3326595-related TEAE: Fatal SAE: 1 (3) n (%)
  GSK3326595-related TEAE: Fatigue: 6 (20%) n (%) and 6 (20) n (%)
  GSK3326595-related TEAE: Nausea: 6 (20%) n (%) and 6 (20) n (%)
  GSK3326595-related TEAE: Neutrophil count decreased: 4 (13%) n (%) and 4 (13) n (%)
  GSK3326595-related TEAE: Thrombocytopenia: 3 (10%) n (%) and 3 (10) n (%)
  Patients who died during the study: 83%
  SAE: anemia: 3 (10%) n (%)
  SAE: febrile neutropenia: 5 (17%) n (%)
  SAE: pneumonia: 4 (13%) n (%)
  SAE: sepsis: 8 (27%) n (%)
  SAE: thrombocytopenia: 3 (10%) n (%)
  TEAE with maximum grade of 3 or 4: anemia: 8 (27%) n (%)
  TEAE with maximum grade of 3 or 4: decreased neutrophil count: 7 (23%) n (%)
  TEAE with maximum grade of 3 or 4: decreased platelet count: 11 (37%) n (%)
  TEAE with maximum grade of 3 or 4: dyspnea: 4 (13%) n (%)
  TEAE with maximum grade of 3 or 4: fatigue: 4 (13%) n (%)
  TEAE with maximum grade of 3 or 4: febrile neutropenia: 6 (20%) n (%)
  TEAE with maximum grade of 3 or 4: hypotension: 4 (13%) n (%)
  TEAE with maximum grade of 3 or 4: pneumonia: 6 (20%) n (%)
  TEAE with maximum grade of 3 or 4: thrombocytopenia: 5 (17%) n (%)
  TEAE: AE leading to dose interruption: 20 (67) n (%)
  TEAE: AE leading to dose reduction: 6 (20) n (%)
  TEAE: AE leading to study treatment withdrawn: 7 (23) n (%)
  TEAE: Anemia: 10 (33%) n (%) and 10 (33) n (%)
  TEAE: Any AE: 30 (100) n (%)
  TEAE: Any SAE: 23 (77) n (%)
  TEAE: Decreased appetite: 9 (30%) n (%) and 9 (30) n (%)
  TEAE: Decreased platelet count: 12 (40%) n (%) and 12 (40) n (%)
  TEAE: Diarrhea: 13 (43%) n (%) and 13 (43) n (%)
  TEAE: Dysgeusia: 10 (33%) n (%) and 10 (33) n (%)
  TEAE: Dyspnea: 11 (37%) n (%) and 11 (37) n (%)
  TEAE: Fatal SAE: 14 (47) n (%)
  TEAE: Fatigue: 13 (43%) n (%) and 13 (43) n (%)
  TEAE: Nausea: 9 (30%) n (%) and 9 (30) n (%)
  TEAE: thrombocytopenia: 5 (17%) n (%)
  Treatment-related SAE: decreased neutrophil count: 3 (10%) n (%)
[1]; Total, N = 30, n = 2
  Study treatment discontinued due to sepsis: 7%
[2]; 300 and 400 mg
  Dose proportionality of exposure: dose-proportional
[2]; human, plasma, po, 400 mg
  half-life: 4 to 6 h
[2]; human, plasma, po, 400 mg, Tmax, 300 and 400 mg once daily
  Tmax: ~2 h
[3]; 300-mg cohort, 7 patients
  Mean percentage decrease in SDMA in bone marrow biopsies: 84.63%
[3]; 400-mg cohort, 4 patients
  Mean percentage decrease in SDMA in bone marrow biopsies: 85.75%
[3]; day 29, 300-mg cohort
  Maximum observed decrease in tumor SDMA: 97.8%
[3]; day 29, 400-mg cohort
  Maximum observed decrease in tumor SDMA: 100%
